Like-named read-outs stand apart in the source and are kept apart here. Marks after values point to notes of the source that are not given here.
Key:
[1] = assay type: in vivo, human; conditions: for AUC0–96h, geometric mean (CV%) / AUC0–48h, geometric mean (CV%) / t 1/2, geometric mean (CV%) / t max,1, median (range): plasma, raloxifene 60 mg oral
Method in brief: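 Open-label fixed-sequence crossover in 16 healthy adults (8 male, 8 female), arms ≥7 days apart, fasted from midnight. Oral 60 mg test compound tablet with 240 mL water at 50°C (baseline) or brewed green tea. Acute: tea (one bag, 240 mL water, 80°C, 3 min, cooled to 50°C) given with dose, then at 4 and 8 h. Chronic: tea three times daily for 4 days, then day 5 as acute.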

[2] = Follow-up exploratory clinical study: plasma pharmacokinetics; assay type: in vivo, human; conditions: follow-up study; for AUC0–48h green tea/baseline ratio (90% CI) / Cmax,1 green tea/baseline ratio (90% CI): acute green tea vs baseline; for AUC0–48h, geometric mean (CV%) / t max,1, median (range) / Cmax: plasma; for Cmax: read-out: Cmax,1, geometric mean (CV%)
Method in brief: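 Six healthy adults (3 male, 3 female) in sequential arms ≥7 days apart: oral test compound with water, then with acute brewed green tea, then tea alone. Plasma sampled 0–48 h at the main-study times. Analysed by UHPLC–MS/MS for parent and glucuronides. […] Green tea/baseline ratios on log-transformed data, paired two-tailed t-test.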

[3] = 16 healthy adults, baseline (water)

Metabolite‐to‐parent AUC0–96h ratio, geometric mean (CV%) ([1]; acute green tea)	AUC0–48h green tea/baseline ratio (90% CI) ([1]; acute green tea vs baseline)	AUC0–96h green tea/baseline ratio (90% CI) ([1]; acute green tea vs baseline)	Cmax,1 green tea/baseline ratio (90% CI) ([1]; acute green tea vs baseline)	t 1/2 green tea/baseline ratio (90% CI) ([1]; acute green tea vs baseline)	Metabolite‐to‐parent AUC0–96h ratio, geometric mean (CV%) ([1]; baseline (water))	Metabolite‐to‐parent AUC0–96h ratio, geometric mean (CV%) ([1]; chronic green tea)	AUC0–48h green tea/baseline ratio (90% CI) ([1]; chronic green tea vs baseline)	AUC0–96h green tea/baseline ratio (90% CI) ([1]; chronic green tea vs baseline)	Cmax,1 green tea/baseline ratio (90% CI) ([1]; chronic green tea vs baseline)	t 1/2 green tea/baseline ratio (90% CI) ([1]; chronic green tea vs baseline)	AUC0–96h, geometric mean (CV%) [1, 3]	AUC0–48h, geometric mean (CV%) ([1]; acute green tea)	AUC0–96h, geometric mean (CV%) ([1]; acute green tea)	t 1/2, geometric mean (CV%) ([1]; acute green tea)	t max,1, median (range) ([1]; acute green tea)	AUC0–48h, geometric mean (CV%) ([1]; baseline (water))	t 1/2, geometric mean (CV%) ([1]; baseline (water))	t max,1, median (range) ([1]; baseline (water))	AUC0–48h, geometric mean (CV%) ([1]; chronic green tea)	Structure (SMILES)	further results
161 (36)	0.54 (0.43–0.68)	0.57 (0.45–0.73)	0.42 (0.31–0.57)	0.91 (0.72–1.16)	160 (34)	159 (34)	0.57 (0.43–0.76)	0.65 (0.51–0.82)	0.46 (0.31–0.70)	0.92 (0.72–1.18)	2350 (45) nM‐h	1080 (55) nM‐h	1350 (69)** nM‐h	15.9 (66) h	1.5 (0.5–6) h	1990 (48) nM‐h	17.0 (57)^b h	1.25 (0.25–4) h	1134 (56) nM‐h	O=C(c1ccc(OCCN2CCCCC2)cc1)c1c(-c2ccc(O[C@@H]3O[C@H](C(=O)O)[C@@H](O)[C@H](O)[C@H]3O)cc2)sc2cc(O)ccc12 [Raloxifene 4′‐glucuronide, raloxifene 4′‐glucuronide]	AUC0–96h, geometric mean (CV%) ([1]; chronic green tea): 1520 (76)* nM‐h; t 1/2, geometric mean (CV%) ([1]; chronic green tea): 15.6 (48)^b h; t max,1, median (range) ([1]; chronic green tea): 1.25 (0.5–3) h; Metabolite‐to‐parent AUC0–48h ratio, geometric mean (CV%) ([2]; acute green tea): 184 (25); AUC0–48h green tea/baseline ratio (90% CI) [2]: 0.93 (0.81–1.06); Cmax,1 green tea/baseline ratio (90% CI) [2]: 0.79 (0.68–0.93); Metabolite‐to‐parent AUC0–48h ratio, geometric mean (CV%) ([2]; baseline): 179 (23); AUC0–48h, geometric mean (CV%) ([2]; acute green tea): 1368 (50) ^* nM‐h; t max,1, median (range) ([2]; acute green tea): 1 (0.5–1) h; t max,1, median (range) ([2]; baseline): 1.25 (1–3) h; AUC0–48h, geometric mean (CV%) ([2]; six healthy adults, baseline): 1473 (50) nM‐h; Cmax ([2]; acute green tea): 75 nM; Cmax ([2]; baseline): 94.4 nM
39 (43)	0.57 (0.45–0.74)	0.60 (0.47–0.77)	0.38 (0.23–0.63)	1.08 (0.90–1.31)	37 (45)	37 (44)	0.59 (0.43–0.79)	0.67 (0.53–0.86)	0.50 (0.35–0.73)	0.92 (0.76–1.12)	535 (48) nM‐h	255 (68) nM‐h	324 (79)* nM‐h	20.5 (36)^b h	1.5 (0.5–4) h	444 (56) nM‐h	18.9 (40)^b h	1.5 (1–4) h	261 (57) nM‐h	O=C(c1ccc(OCCN2CCCCC2)cc1)c1c(-c2ccc(O)cc2)sc2cc(O[C@@H]3O[C@H](C(=O)O)[C@@H](O)[C@H](O)[C@H]3O)ccc12 [Raloxifene 6‐glucuronide, raloxifene 6‐glucuronide]	AUC0–96h, geometric mean (CV%) ([1]; chronic green tea): 360 (78) nM‐h; t 1/2, geometric mean (CV%) ([1]; chronic green tea): 17.8 (46)^c h; t max,1, median (range) ([1]; chronic green tea): 1.5 (1–6) h; Metabolite‐to‐parent AUC0–48h ratio, geometric mean (CV%) ([2]; acute green tea): 22 (50); AUC0–48h green tea/baseline ratio (90% CI) [2]: 0.88 (0.73–1.06); Cmax,1 green tea/baseline ratio (90% CI) [2]: 0.73 (0.60–0.88); Metabolite‐to‐parent AUC0–48h ratio, geometric mean (CV%) ([2]; baseline): 23 (47); AUC0–48h, geometric mean (CV%) ([2]; acute green tea): 166 (61) nM‐h; t max,1, median (range) ([2]; acute green tea): 1 (1–3) h; t max,1, median (range) ([2]; baseline): 1.25 (1–3) h; AUC0–48h, geometric mean (CV%) ([2]; six healthy adults, baseline): 189 (46) nM‐h; Cmax ([2]; acute green tea): 6.85 nM; Cmax ([2]; baseline): 9.39 nM
